Our source for the yeast fitness values is the RNAGym collection of RNA variant scans (doi:10.1126/science.aae0568).

This sample holds only a part of the variants without activity.

The labels stand for the following.
B1: tRNA (parent)
chain: GUUCCGUUGGCGUAAUGGUAACGCGUCUCCCUCCUAAGGAGAAGACUGCGGGUUCGAGUCCCGUACGGAACG

Variants of B1 are the subject of this data set. Kind of data set: yeast fitness relative to wild type (ratio to wild type); higher = fitter; tRNA-Arg(CCU), competitive growth, 37 C, YPD. The procedure, abridged: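 Changes in genotype frequencies gave Darwinian fitness relative to wild type. Frequencies were read by 100-nucleotide paired-end sequencing of gene amplicons before and after pooled Saccharomyces cerevisiae strains, carrying tRNA-Arg(CCU) gene variants at the native locus, were competed in YPD at 37°C for 24 hours in six replicates. A genotype was kept only with ≥ 100 starting reads, and estimates < 0.5 were set to 0.5.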
For GUUCCCUUGGCGUAAUGGUAACCCGUCUCCCUCCUAAGGAGAAGACUGCGGGUUCGAGUCCCGUACGGAACG, the yeast fitness was determined as 0.643.

Consider GUUCCGUUGGAGUAAUGGUAACGCGUCUCCUUCCUACGGAGAAGACUGCGCGUUGGAGUCCCGUACGGAACG, for which the yeast fitness is no more than 0.5.

GAUCCGUAGGCGUAAUGGUAACGCGUCUCCCUUCUAAGGAGAUGACUGCGGGUUCGAGUCCCGUACGGAACG: the yeast fitness is no more than 0.5.

For the variant GUUCCGUUGGCGGAAUGGUAACGCGUCUCCCUCCUUAGGCGAAGACUGCGGGUUCGAGUCCCGUACGGAACG, the yeast fitness was no more than 0.5.

On to GUUCCGUUGGCGUAAUGGUAACGCCUCUCCCCCCUAAGGAGAAGACUGCGGGUUCGAGUCCCGUACGGAACG, for which the yeast fitness is 0.948.

On to GUUCCGUUGGCGUAAUGGUAACGCGUCUCCCUCCUAAGGAGAAGACUACGGGUUCGAAGCCCGUACAGAACG, for which the yeast fitness is no more than 0.5.

Regarding GUUCCGUUGGCGUAAUGGUAACGCGUCUCCCUCCUAAGGAGAAGACUGCGGGUUCGGGUCCCGUGCGGCACG, the yeast fitness came out at 0.7.

Turning to GUUCCGUCGGCGUAAUGGUAACGUGUCUCCCUCCUAAGGAGCAGACUGCUGGUUCGAGUCCCGUACGGAACG, the yeast fitness came out at 0.674.

For the variant GUUCCGUUGGCGUAAUAGUAACGCGUCCCCCUCCUAAGGAGAAGAUUGCGGGUUCGAGUCCCAUACGGAACG, the yeast fitness is no more than 0.5.

Regarding GUUCAGUUGGCGUAAUGGUAACGCGUCUCCCUCCGAAGGAGCAGACUGCGGGUUCGAGUCCCGUACGGCACG, the yeast fitness amounted to 0.588.

As for GUUCCGUUGGCGUAAUGGUAACGUGUUUCCCUCCUAAGGGGAAAACUGCGGGUUCGAGUCCCGUACGGAACG, the yeast fitness is no more than 0.5.

In the case of GUUACAUUGGCGUGAUGGUAACGCGUCUCCCUCCUAAGGAGAAGACUGCGGGUUCGAGUUCCGUACGGAACG, the yeast fitness was no more than 0.5.

For the variant GCUCAGUUGGCGUAAUGGUAACGCGUCUCCCUCCUAAGGAGAAGACUGCGGGUUCGAGUCCCGUACGGAACG, the yeast fitness is 0.845.

As for GUUCCGUUGGCGUAAUGGUAACGCGUCUCCCUCCUAAGGAGAUGACUGCGGGUUCGAGUCCCGUUAGGAACG, the yeast fitness is no more than 0.5.

With GUUCCGUUGGCGUAAUGGUAACGCGUCUCCCUCCACAGGAGAAGACUGCGGGUUCGAGUCCCGUAAGGAACG, the yeast fitness is no more than 0.5.

Take GUUCCGUUGGCGUAAUGGUAACGCGUCUCCCUGCUAAGGAGUAGACUGCGGGUUCGAGUCCCAUACGGAACG: the yeast fitness worked out at 0.516.

With GUUCCGUUGGGGUAAUGGUUACGCGUCCCCCUCCUACGGAGAAGACUGGGGGUUCGAGUCCCGUACGGAACG, the yeast fitness was found to be 0.611.

Regarding GUUCUGUUGGCGAAAUGGUAACGCGUCUCCCUCCUAAGGAGAAGACUGCGGGUUCGAGUCCCGUACGGAACG, the yeast fitness worked out at 0.842.

As for GUUCCGUUCGCGUAAUGGUAACGUGUCUCGCUCCUAAGGAGAAGACUGCGGAUUCGAGUCUCGUACGGAACG, the yeast fitness was no more than 0.5.

In the case of GUUCCGUUGGCGUAAUGGUAGCGCGUCUCCCUCCUAAGGAGCAGACUGCAGGUUCGAGUCCCGUACGGAACG, the yeast fitness was 0.648.

GUUAUGUUGGCGUAAUGGUAACGCGUCUCCCUCCUAAGGAGAAGACUGCGGGUUCGUGCCCCGUACGGAACG: the yeast fitness was no more than 0.5.

As to GUUCCGUUGGCGUAAUGGUAACGCGUCUCCCUCCUAAGGAGAAGACUGCGGGUUCGAGUCCCGUGCGGAACG, the yeast fitness came to 0.999.

With GUGCUGUUGACGUAAUGGUAACGCGUCUCCUUCCUAAGGACACGACUGCGGGUUCGAGUCCCGUACGGAACG, the yeast fitness is no more than 0.5.

For the variant GUUCCGUUGGCGUAAUGGCAAUGCGUCUCCCGCUUAAGGGGAAGACUGCGGGUUCGUGUCCCGUACGGAUCG, the yeast fitness is no more than 0.5.

Consider GGUCCGUUGGCGUAAUGGUAACGCGUCUCCCUCCUAAGGAGAAGCCUGUGGGUUUGAGUCCCGUACGGAACG, for which the yeast fitness was no more than 0.5.

For the variant GUUCCGUUGGCGUAAUGGUAACGCGUCUCCCUUCUAAGGAGAAGACUGCGGGUUCGAGUCCGGUACGGAACG, the yeast fitness is 0.632.

In the case of GUUCCGUUGGCGUAAUGGUAACGCGUCUACCUCCUAAGGAGAAGACUGCGGGUUCGAGUCCCGUACGGUACG, the yeast fitness is 0.756.

As for GUUCCGUUAGCGUAAUGGUAAAGCGUCUCCCUCCUAAGGAGAAGACUGCGGGUUCGAGUCCCGUACGGAACG, the yeast fitness was 0.919.

Regarding GUUCCCUUGGCAUAAUGGUAACGCGUCUCCCUCCUAAGGAGAAGACUGUGGGUUCGACUCCCGUACGGAACG, the yeast fitness was determined as 0.776.

Turning to GCUCCGUUGGCGUUAUGGUAACGCGUCUCCCUCCUAAGGAGAAGACUGCGGGUUCGAGUCCCGUACGGAACG, the yeast fitness worked out at 0.764.

As for GUUCAGUUGGCGUAAUGGUAACGCGUCUCCCUUCUGAGGAGAAGACUGCGGGUUCGAGUCCCGUACGGAACG, the yeast fitness amounted to 0.532.

Turning to GUUCCGUUGGCGUAAUGGUAACGCGUCUCCCUCCUAGGGAGAAGACUGCGGGUACGAGUCCCGUACGGAACG, the yeast fitness is no more than 0.5.

For the variant GUUCCGUUGGCGUAAUGGUAACGCGUUUCCCUCCUAAGGAGAAGACUGCGGGCUCGAGUCCCGUACGGAACG, the yeast fitness amounted to 0.617.

Turning to GUUCCGUUAGCGUAAUGGUAACGCGUCCCCCUCCUAAGGAGAAAACUGCGGGUUCGAGUCCCGUACGCAACG, the yeast fitness was no more than 0.5.

In the case of GUUCCGUUGGCGUAAUGGUAACGGGUCUCCCUCCUAAGGAGAAGACUGCGGGUCAGAGUCCCGUUCGGAACG, the yeast fitness is no more than 0.5.

As for GGUCCGUUGGCGUAAUGGUAAUGGGUCUCCCUCCUAAGGAGAAGACUGCGGGUUCGAGUCCCGUACGGCACG, the yeast fitness is 0.579.

Take GUUCCGUUGGCGUAAUGGUAACGCGUGUCCCUCCUAAGGAGGAGACUGCGGGUUCGAGUCCCGUACGAAACG: the yeast fitness was no more than 0.5.

As to GUUCCGUUGACGUAAUGGUAACCCGUCUUCCUCCUCAGGAGAAGACUGGGGGUUCGAGUCCCGUACGGACCG, the yeast fitness turned out to be 0.553.
